Each structure is given as a SMILES string.

In one test the target is T1, Lanosterol synthase (Rattus norvegicus, UniProt P48450).
T1 sequence (P48450 whole entry): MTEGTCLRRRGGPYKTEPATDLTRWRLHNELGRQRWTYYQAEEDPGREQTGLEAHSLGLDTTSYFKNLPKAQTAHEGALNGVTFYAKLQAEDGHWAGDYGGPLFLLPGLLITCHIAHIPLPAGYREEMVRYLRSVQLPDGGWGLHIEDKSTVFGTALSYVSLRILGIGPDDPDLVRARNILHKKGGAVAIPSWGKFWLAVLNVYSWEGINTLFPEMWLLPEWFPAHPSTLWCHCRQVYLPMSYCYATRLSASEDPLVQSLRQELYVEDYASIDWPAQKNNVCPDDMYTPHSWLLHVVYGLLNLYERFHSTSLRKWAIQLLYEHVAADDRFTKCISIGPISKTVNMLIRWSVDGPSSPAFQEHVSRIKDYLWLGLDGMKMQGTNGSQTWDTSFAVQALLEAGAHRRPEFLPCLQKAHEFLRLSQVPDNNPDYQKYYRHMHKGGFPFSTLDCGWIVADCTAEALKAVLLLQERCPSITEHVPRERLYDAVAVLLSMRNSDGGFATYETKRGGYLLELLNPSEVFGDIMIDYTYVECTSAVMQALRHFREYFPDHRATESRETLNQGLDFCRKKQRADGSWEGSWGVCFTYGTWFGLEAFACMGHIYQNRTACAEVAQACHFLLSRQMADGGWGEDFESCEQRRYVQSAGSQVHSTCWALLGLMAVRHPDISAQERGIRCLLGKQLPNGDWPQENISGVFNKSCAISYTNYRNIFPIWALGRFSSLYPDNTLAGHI
Briefly: Inhibition of compound was measured on rat microsomal Oxidosqualene-lanosterol cyclase. Summed up: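 Rat liver microsomes diluted in 50 mM phosphate buffer pH 7.4 with tween; compounds from DMSO stocks (10^-4 M, serial tenfold dilutions) preincubated with microsomes 10 min at 37 °C, then cold plus radiolabelled oxidosqualene added, 1 h incubation. Stopped with ethanolic KOH, heated 80 °C 2 h, hexane-extracted; inhibition from radiolabelled product.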
As a reminder, the IC50 is the midpoint of a concentration-inhibition curve. High values mean weaker potency in that assay, low ones greater potency in that assay. `C=CCc1cc(CCC(=O)OCC)ccc1C#CC1(O)CN2CCC1CC2` (centres undefined) had an IC50 of more than 0.1 µM.

For the compound `OC1(c2ccc(-c3ccccc3)cc2)CN2CCC1CC2` (centres undefined), the IC50 is more than 0.1 µM.

The next test concerns the target T2, Lanosterol synthase (Rattus norvegicus) (UniProt P48450).
T2 sequence (whole entry): T1 sequence (P48450 whole entry)
Description: The in vivo assay of compound for inhibition of cholesterol biosynthesis was measured on Oxidosqualene-lanosterol cyclase of rat at 5 mg/kg. The test is classed as functional, organism-based. On the set-up: dose 5 mg/kg. The procedure, abridged:
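Female rats (130 ± 20 g) on reverse lighting dosed orally in DMSO/HPMC; tritiated mevalonate (2.5 μCi) given 1 h later, rats killed after another 1 h. Liver extracts run on HPLC with radiodetection; peaks assigned against standard sterol intermediates' retention times; cholesterol synthesis inhibition from peak area, plus intermediate selectivity profile.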
Broadly, the inhibition is the change of the read-out against control, counted positive when it falls. High values mean a strong effect, low ones a weak effect. Compound `O=C(c1ccc(Cl)cc1)c1ccc(OC2CN3CCC2CC3)cc1` (centres undefined) displayed an inhibition of 92%. With `O=C(/C=C1\CN2CCC1CC2)c1ccc(C(=O)c2ccc(Br)cc2)cc1`, the inhibition was 84%.

The target in another test is T3, Squalene synthase (Rattus norvegicus, UniProt Q02769).
T3 sequence (Q02769 whole entry): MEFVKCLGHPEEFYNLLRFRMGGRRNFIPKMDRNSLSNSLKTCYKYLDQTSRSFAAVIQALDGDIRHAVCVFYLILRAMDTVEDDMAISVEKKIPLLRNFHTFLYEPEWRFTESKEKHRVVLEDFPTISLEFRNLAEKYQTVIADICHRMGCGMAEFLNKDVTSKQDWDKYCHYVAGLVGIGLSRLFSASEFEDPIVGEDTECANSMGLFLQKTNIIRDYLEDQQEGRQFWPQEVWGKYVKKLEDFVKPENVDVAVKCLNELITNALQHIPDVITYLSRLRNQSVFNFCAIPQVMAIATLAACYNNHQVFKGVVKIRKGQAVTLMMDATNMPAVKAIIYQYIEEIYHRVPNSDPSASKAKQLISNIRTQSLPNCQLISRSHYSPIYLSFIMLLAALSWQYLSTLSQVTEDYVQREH
Briefly: Compound was measured for the inhibition of rat microsomal squalene synthase enzyme.
Compound `C=CCc1cc(CCC(=O)OCC)ccc1C#CC1(O)CN2CCC1CC2` (centres undefined) returned an IC50 of 0.006 µM.

In a further test the target is T2, Lanosterol synthase (Rattus norvegicus). Description: The in vivo assay of compound for inhibition of cholesterol biosynthesis was measured on Oxidosqualene-lanosterol cyclase of rat at 5 mg/kg.
On to `Brc1ccccc1SC1CN2CCC1CC2` (centres undefined), for which the inhibition is less than 5%. On the same count and under the same terms, with `Brc1ccc(SC2CN3CCC2CC3)cc1` (centres undefined) the figure was 47%; with `O=S(=O)(c1ccc(Br)cc1)c1ccc(C#CC2(O)CN3CCC2CC3)cc1` (centres undefined), 94%; with `OC1(C#Cc2ccc(Sc3ccc(Br)cc3)cc2)CN2CCC1CC2` (centres undefined), 79%. Still for that read-out and setting: in the case of `Brc1cccc(SC2CN3CCC2CC3)c1` (centres undefined) it was less than 5%; in that of `O=C(c1ccc(Br)cc1)c1ccc(C#CC2(O)CN3CCC2CC3)cc1` (centres undefined), 59%.

`O=C(c1ccc(C(F)(F)F)cc1)N1CCC(=Cc2ccc(C3=NCCO3)cc2)CC1`: the inhibition was 98%.

In turn, `OC1(C#Cc2ccc(Oc3ccc(Br)cc3)cc2)CN2CCC1CC2` (centres undefined) yielded an inhibition of 55%. Compound `[O-][S+](c1ccc(Br)cc1)c1ccc(C#CC2(O)CN3CCC2CC3)cc1` (centres undefined) gave an inhibition of 83%.

For the origin of these results see ChEMBL document CHEMBL1132628, “Quinuclidine inhibitors of 2,3-oxidosqualene cyclase-lanosterol synthase: optimization from lipid profiles” (J Med Chem, 1999).
